{"source": "ChEMBL document CHEMBL2062366", "about": "“Synthesis and biological evaluation of purpurealidin E-derived marine sponge metabolites: aplysamine-2, aplyzanzine A, and suberedamines A and B” (2012)", "note": "Active and inactive are the calls of the source. The rule behind the calls is not given here.", "data": [{"test_system": "Mycobacterium tuberculosis", "test": "(§1) Antimycobacterial activity against Mycobacterium bovis BCG after 2 weeks by spot culture growth inhibition assay", "type": "functional", "conditions": "variant bovis BCG", "method_in_brief": "(§2)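 BCG grown in rolling bottles in 7H9 + 10% ADC + 0.05% Tween 80 to midexponential phase, quality-checked by Ziehl−Neelsen staining. Culture diluted to 10³ cfu/mL; 10 μL spotted onto 7H10 agar + 10% OADC containing compound, 37 °C for 2 weeks. Controls: DMSO (negative), isoniazid (positive). MIC = lowest concentration with no growth.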", "values": [{"smiles": "CN(C)CCCOc1c(Br)cc(CCN)cc1Br", "MIC": "inactive"}]}, {"test_system": "Mycobacterium tuberculosis", "test": "as §1", "type": "functional", "conditions": "variant bovis BCG, 336 h", "method_in_brief": "as §2", "units": {"MIC": "µg/mL"}, "values": [{"smiles": "COc1ccc(C/C(=N\\O)C(=O)NCCc2cc(Br)c(OCCCN(C)C)c(Br)c2)cc1Br", "MIC": 25}, {"smiles": "CNC(Cc1cc(Br)c(OC)c(Br)c1)C(=O)NCCCOc1c(Br)cc(CCN(C)C)cc1Br.Cl", "note": "(stereo unspecified) [ANOMOIAN A]", "MIC": 25}, {"smiles": "COc1c(Br)cc(C[C@@H](C(=O)NCCc2cc(Br)c(OCCCN(C)C)c(Br)c2)N(C)C)cc1Br", "note": "[APLYZANZINE A]", "MIC": 25}, {"smiles": "COc1ccc(C[C@H](N)C(=O)NCCc2cc(Br)c(OCCCN(C)C)c(Br)c2)cc1Br", "note": "[SUBEREDAMINE A]", "MIC": 50}, {"smiles": "CN[C@@H](Cc1ccc(OC)c(Br)c1)C(=O)NCCc1cc(Br)c(OCCCN(C)C)c(Br)c1", "note": "[SUBEREDAMINE B]", "MIC": 40}]}]}
